Results reported in ChEMBL document CHEMBL4396876, “Antisulfatase, Osteogenic, and Anticancer Activities of Steroid Sulfatase Inhibitor EO-33 in Mice” (J Med Chem, 2019).

What was measured:
[1] = Plasma concentration in Balb/c mouse at 30 mg/kg, sc administered as single dose using MC/EtOH formulation measured after 3 hrs by LC-MS/MS analysis; assay type: ADME, organism-based
Method in brief: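 Female Balb/c mice, fasted 8 h with free water, given a single dose in 0.1 mL vehicle: EO-33 dissolved in EtOH, then aqueous 0.4% methylcellulose added to a final 8% EtOH. Sacrificed under isoflurane at 1, 3, 7, 12 and 24 h (2–3 mice/group). Cardiac blood collected into K-EDTA and plasma stored at −80 °C. LC-MS/MS on 100 µL plasma. AUC0-24h taken from the five time points.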

[2] = test system: MCF7; assay: Antitumor activity against human MCF7 cells xenografted in nu/nu Br athymic mouse assessed as effect on […]-stimulated tumor growth by measuring tumor size at 30 mg/kg, sc administered 6 days per week for […] using MC/EtOH formulation measured post-last dose (reference value: 171 %); assay type: functional

concentration at 3 h [1]: 2190 ng/mL
Compound: Cc1ccc(CN(Cc2ccc(C(=O)N3CCc4ccc(OS(N)(=O)=O)cc4C3)cc2)Cc2ccco2)s1
Activity [2]: 72%
